PTEN del growth: growth suppression of PTEN-null HCT116, primary screen, cell-based, CellTiter-Glo | HCT116 PTEN-null viability, 60 h; stronger effect = lower value | viability, % at 10 µM | 140,000 compounds, 1.2% hits | AID 827, 2007;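 active means viability at or below a set limit, 4 SD under the median of all tested compounds, cut at about 3.7% in these data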;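 further: PTEN knockout HCT116 line with beta catenin targeted HCT116 as companion control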
H69AR inhibit: proliferation blockers of H69AR lung cancer cells, primary screen, cell-based, human, 86K library; H69AR lung tumor viability, ATP luminescence, 72 h; stronger effect = lower value; viability, % at 10 µM; 85,000 compounds, 6% hits;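 active means viability at or below 40%; inactive means viability above 40%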;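 further: multidrug resistant small cell line overexpressing MRP-1 efflux transporter; 100% = mean luminescence of untreated control wells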
Lung fibro prol: antiproliferative effect on LL 47 fibroblasts – human, LL 47 cells, CellTiter-Glo luminescence, primary screen; viability, % at 10 µM; 85,000 compounds, 1.1% hits; LL 47 human lung fibroblast viability, ATP luminescence; stronger effect = lower value; AID 719, 2007;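 active means viability at or below 50% in the single dose screen; inactive means viability above 50%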;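 further: compound exposure lasted 72 h before the ATP readout; 100% = median luminescence of untreated cell-only wells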
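material = human LL 47 lung fibroblast cells | dosing = compounds added from tenfold dosing solution, 0.1% DMSO final | timing = overnight cell rest, 72 h compound treatment at 37 °C | measured by = CellTiter-Glo luminescence measuring cellular ATP | evaluation = % viability versus median cells-only luminescence | control set = cell-only wells, no compound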
HCT116 bCat-KO: primary screen for growth suppressors in beta-catenin knockout HCT116 cells (colon tumor, human) | HCT116 beta-catenin knockout viability, CellTiter-Glo, 60 h; stronger effect = lower value | 140,000 compounds, 1.5% hits | viability, % at 10 µM | AID 818, 2007;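 active means viability at or under a set limit, the compound median less 4 SD, cut at about 6% in these data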;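 further: 0% = Hyamine 1622 control at 20 µM and 100% = untreated cell control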
HUVEC inhibit: inhibitors of HUVEC proliferation, primary screen, cell-based, 384-well. viability, % at 10 µM (by protocol). 86,000 compounds, 1.1% hits. CellTiter-Glo luminescence, 72 h; stronger effect = lower value;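 active means viability at or below 30%; inactive means viability above 30%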;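 further: 100% = median luminescence of DMSO-only cell control wells on each plate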
The depositor's hits bear a star; x = not tested or not shown. The entries come from a sample that favours hits as a whole.

SMILES	PTEN del growth	H69AR inhibit	Lung fibro prol	HCT116 bCat-KO	HUVEC inhibit
Cc1ccc(C(=O)NCc2ccccc2)cc1Br	96	x	x	86	x
Cc1nn(-c2ccccc2)c(Cl)c1C1C(C#N)=C(N)OC2=C1C(=O)CC(C)(C)C2 (centres undefined)	74	8.8*	71	74	55
Cn1c(=O)c2c(ncn2CC(COCc2ccc(Cl)cc2)OCc2ccc(Cl)cc2)n(C)c1=O (centres undefined)	50	35*	97	59	81
NS(=O)(=O)c1cccc(NC(=O)CCSc2ccc(Cl)cc2)c1	94	x	x	97	x
COc1ccc2[nH]c(=O)c(CN(Cc3ccco3)C(c3nnnn3Cc3ccccc3)C(C)C)cc2c1 (centres undefined)	3.1*	47	79	6	58
COc1cccc(N2CCN(C(=O)c3[nH]c(C)c(C(C)=O)c3C)CC2)c1	26	21*	54	26	44
CCCCN(CCCC)CP(=O)(c1ccccc1)c1ccccc1	67	74	94	62	109
CC1CC(C)CN(CC(=O)N2CCCc3c2c(=O)oc2ccc(OCc4ccccc4)cc32)C1 (centres undefined)	13	90	95	3.5*	80
Cc1ccc(-n2nc(C)c3c(C)c(CCC(=O)NC(C)c4ccccc4)c(C)nc32)cc1 (centres undefined)	54	15*	73	42	59
COc1ccc2cc(C(c3nnnn3C3CCCCC3)N3CCCCCC3)c3nnnn3c2c1 (centres undefined)	x	35*	87	x	85
Cc1cc(Cl)ccc1NC(=S)NCC(C)C	89	x	x	98	x
CN1CCN(C2=Cc3ccccc3Sc3cc(F)c(F)cc32)CC1	43	7.1*	89	40	6.7*
COC(=O)c1ccc2c(=O)n(Cc3ccc4c(c3)OCO4)c(SCC(=O)N3CCCC3)nc2c1	x	2.5*	119	x	88
Cc1cccc(NC2=C/C(=N/S(=O)(=O)c3cccs3)c3ccccc3C2=O)c1	76	x	x	79	x
CCn1cc(C(=O)NCc2ccccn2)c(=O)c2cc(F)c(N3CCN(C)CC3)cc21	92	72	102	86	100
CS(=O)(=O)Cc1nc2ccccc2oc1=O	47	22*	107	54	112
c1ccc(OCCOCCN2CCN(C(c3ccccc3)c3ccccc3)CC2)cc1	58	x	x	52	x
COc1ccccc1Nc1nc(-c2sc(NC(=O)c3ccco3)nc2C)cs1	56	x	x	47	x
C=CCOCC(O)CS(=O)(=O)Cc1ccc(Cl)cc1 (centres undefined)	106	90	101	108	95
COc1ccc(NC(=O)CC(c2ccc(F)cc2)c2ccc(OC(C)C)cc2)cc1 (centres undefined)	91	x	x	79	x
O=C1c2ccccc2OC2(C=Cc3ccccc3O2)N1Cc1ccccc1 (centres undefined)	22	12*	93	17	62
CCC(CC)C(=O)Nc1cccc(C(=O)Nc2ccc(S(=O)(=O)Nc3ccc(C)cc3)cc2)c1	22	x	x	27	x
Cn1c(N2CCN(c3ccccn3)CC2)nc2c1c(=O)n(Cc1ccccc1Cl)c(=O)n2C	x	23*	92	x	84
CC1CCN(CC(=O)N2CCCc3c2c(=O)oc2ccc(OCc4ccccc4)cc32)CC1	17	33*	89	9	74
CCOc1cc(/C=N\NC(=O)Cn2nc([N+](=O)[O-])cc2C)ccc1OCc1cccc2ccccc12	50	16*	102	59	44
SMILES	PTEN del growth	H69AR inhibit	Lung fibro prol	HCT116 bCat-KO	HUVEC inhibit
COc1ccc(OC)c(/C(O)=C/C(=O)C(=O)Nc2cc(C)ccc2OC)c1	85	63	93	86	93
COc1ccc(-c2[nH]c3ccccc3c2SCCNC(=O)c2ccccc2)cc1	56	x	x	60	x
COC(=O)[C@@H]1[C@@H](C#N)C2(c3ccccc3-c3ccccc32)N(c2ccc(Cl)cc2)N1C#N	87	0.2*	40*	95	21*
C#CCn1c(=NC(=O)c2ccc(Cl)s2)sc2cccc(OC)c21	5	1.5*	61	4.4*	44
Cc1cccn2c(=O)c3cc(C#N)c(=O)n(CC4CCCO4)c3nc12 (centres undefined)	85	x	x	89	x
Cc1ccc(N(CC(=O)NCc2ccc(F)cc2)S(=O)(=O)c2cccs2)cc1	79	96	95	79	99
CCOC(=O)c1ccc2c(c1)nc(COc1ccccc1C#N)n2CC	x	20*	99	x	78
CN1C(=O)/C(=C/c2cn(CC(=O)N3CCCCC3)c3ccccc23)c2ccccc21	40	44	95	58	57
CCOc1cc(N2CCOCC2)c(OCC)cc1NC(=O)c1cc(-c2ccco2)nc2ccccc12	66	4.0*	9.1*	71	15*
COc1ccc(C2N=C(c3ccccc3)C(C)(C)N2O)cc1 (centres undefined)	94	97	118	101	105
COc1ccc(OC)c(C2=NOC(C(=O)N3CCCc4ccccc43)C2)c1 (centres undefined)	93	86	106	94	99
COc1ccc(OCCn2cc(/C(N)=N/O)c3ccccc32)cc1	79	58	84	66	85
CCN(CC)c1ccc(N=Cc2ccccc2[N+](=O)[O-])cc1	53	x	x	46	x
CN1CCN(CCC(=O)N2c3ccccc3Sc3ccc(Cl)cc32)CC1	75	86	90	80	92
COc1cccc2cc(C(=O)NCc3ccco3)c(=O)oc12	98	x	x	91	x
O=C(c1ccccc1)c1ccc2nc(N3CCN(C(=O)c4ccco4)CC3)c3nncn3c2c1	42	18*	89	53	70
O=C1CCN(N=Nc2cccc(Cl)c2)N1	85	31*	101	83	82
Cc1ccc(C2Oc3ccccc3C3=C2C(c2cccs2)n2ncnc2N3)cc1 (centres undefined)	23	18*	44*	26	66
CCOc1ccc(S(=O)(=O)Nc2cccc(OC)c2)cc1	71	38*	95	74	88
CCOC(=O)C1=NN(c2ccc(C)cc2)CC1C(=O)OC (centres undefined)	96	x	x	87	x
Cc1cc2oc(=O)cc(CN3CCN(S(=O)(=O)c4cccs4)CC3)c2cc1C	86	x	x	81	x
Cc1ccc2c(c1)c1c(n2CC(O)Cn2c(C)nc3ccccc32)C(=O)CCC1 (centres undefined)	42	81	92	36	74
Clc1ccc(-c2csc(N3CCc4ccccc4C3)n2)cc1	91	x	x	81	x
COC(=O)CCSc1cc(NCCOC(C)=O)c([N+](=O)[O-])c2nonc12	96	x	x	96	x
Nc1nc(Cl)nc2c1ncn2[C@@H]1O[C@H](CO)[C@@H](O)[C@H]1O	58	18*	78	31	45
CCCCCCCCCCCCCCCC[n+]1ccc(C(N)=O)cc1	1.1*	x	x	1.1*	x
CCOC(=O)c1c(NC(=O)CN2C(=O)NC(C)(c3ccc(OC(F)F)cc3)C2=O)sc(C)c1C (centres undefined)	70	x	x	78	x
CCOC(=O)N1CCN(S(=O)(=O)c2ccc(C(=O)Nc3nc4ccc(F)cc4s3)cc2)CC1	69	23*	29*	38	47
